Assay results published in ChEMBL document CHEMBL4257503, “N-Acetyl-3-aminopyrazoles block the non-canonical NF-kB cascade by selectively inhibiting NIK” (Medchemcomm, 2018).
pIC50: −log10 of the molar value.

Legend:
[1] = Cytotoxicity against human EJM cells assessed as cell viability at 25 uM after 6 hrs by CellTiter Glo luminescent assay relative to control; format: cell-based; details: read-out: Activity
Outline: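 Cells seeded at 5 x 10^3 per well and exposed for 6 h to the compound (10, 25, 50 or 100 µM) or to DMSO vehicle. Viability was read as intracellular ATP by CellTiter Glo luminescence.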

[2] = target: Dual specificity mitogen-activated protein kinase kinase 1 (Homo sapiens, UniProt Q02750); assay: Inhibition of wild-type MEK1 (unknown origin)
[3] = target: Casein kinase I isoform alpha (Homo sapiens, UniProt P48729); assay: Inhibition of CK1-alpha1 (unknown origin)
[4] = target: Hepatocyte growth factor receptor (Homo sapiens, UniProt P08581); assay: Inhibition of wild-type MET (unknown origin)
[5] = target: Mitogen-activated protein kinase 1 (Homo sapiens, UniProt P28482); assay: Inhibition of ERK2 (unknown origin)
[6] = system: MDA-MB-231; assay: Inhibition of NFkappaB activation in human MDA-MB-231 cells at 100 uM after 6 hrs by dual luciferase reporter gene assay relative to control; format: cell-based
Outline: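 Cells were nucleofected with the pGL4.32 NF-κB-RE firefly luciferase and pGL4.74 TK-Renilla plasmids (3 µg, 10:1 ratio) and cultured for 24 h at 37 °C. Compound (10, 25, 50 or 100 µM) was then added for 6 h. Firefly luminescence was normalised to Renilla from the same sample and expressed as % of vehicle control. Means ± SD of three independent experiments.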

[7] = target: Serine/threonine-protein kinase mTOR (Homo sapiens, UniProt P42345); assay: Inhibition of mTOR (unknown origin)
[8] = target: Death-associated protein kinase 1 (Homo sapiens, UniProt P53355); assay: Inhibition of DAPK1 (unknown origin)
[9] = target: SRSF protein kinase 2 (Homo sapiens, UniProt P78362); assay: Inhibition of SRPK2 (unknown origin)
[10] = target: Tyrosine-protein kinase CSK (Homo sapiens, UniProt P41240); assay: Inhibition of CSK (unknown origin)
[11] = target: T1, Inhibitor of nuclear factor kappa-B kinase subunit beta (Homo sapiens, UniProt O14920); assay: Inhibition of recombinant human full-length N-terminal GST-fused/His6-tagged IKKbeta (M1 to S756 residues) expressed in Sf9 insect cells using ERLLDDRHDSGLDSMKDEE peptide as substrate measured after 60 mins by ADP-Glo kinase assay
T1 sequence (O14920 whole entry): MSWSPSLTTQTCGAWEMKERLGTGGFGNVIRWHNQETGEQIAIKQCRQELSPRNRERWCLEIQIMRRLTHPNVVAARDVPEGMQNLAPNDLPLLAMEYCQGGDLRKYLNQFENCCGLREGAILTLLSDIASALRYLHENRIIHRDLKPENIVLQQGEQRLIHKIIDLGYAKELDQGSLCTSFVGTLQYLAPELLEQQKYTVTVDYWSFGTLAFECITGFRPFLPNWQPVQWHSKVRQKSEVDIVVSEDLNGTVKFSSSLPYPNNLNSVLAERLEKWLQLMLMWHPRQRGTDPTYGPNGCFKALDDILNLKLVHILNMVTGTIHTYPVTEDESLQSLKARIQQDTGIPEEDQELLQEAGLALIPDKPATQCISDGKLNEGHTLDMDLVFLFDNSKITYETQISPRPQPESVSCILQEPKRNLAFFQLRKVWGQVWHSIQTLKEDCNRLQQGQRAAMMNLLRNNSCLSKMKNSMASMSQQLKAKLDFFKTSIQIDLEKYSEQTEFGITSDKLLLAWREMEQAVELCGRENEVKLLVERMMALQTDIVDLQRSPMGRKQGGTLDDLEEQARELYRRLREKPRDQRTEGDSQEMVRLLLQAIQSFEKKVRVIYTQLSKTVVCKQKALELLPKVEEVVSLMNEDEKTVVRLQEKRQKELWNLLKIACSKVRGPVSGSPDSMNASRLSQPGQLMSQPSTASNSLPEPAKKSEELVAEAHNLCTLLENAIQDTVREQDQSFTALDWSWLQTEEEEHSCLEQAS

[12] = target: Serine/threonine-protein kinase tousled-like 1 (Homo sapiens, UniProt Q9UKI8); assay: Inhibition of TLK1 (unknown origin)
[13] = target: Casein kinase II subunit alpha (Homo sapiens, UniProt P68400); assay: Inhibition of CK2-alpha1 (unknown origin)
[14] = target: T2, Inhibitor of nuclear factor kappa-B kinase subunit alpha (Homo sapiens, UniProt O15111); assay: Inhibition of recombinant full length human His-tagged IKKalpha expressed in baculovirus expression system using ERLLDDRHDSGLDSMKDEE peptide as substrate measured after 60 mins by ADP-Glo kinase assay
T2 sequence (O15111 whole entry): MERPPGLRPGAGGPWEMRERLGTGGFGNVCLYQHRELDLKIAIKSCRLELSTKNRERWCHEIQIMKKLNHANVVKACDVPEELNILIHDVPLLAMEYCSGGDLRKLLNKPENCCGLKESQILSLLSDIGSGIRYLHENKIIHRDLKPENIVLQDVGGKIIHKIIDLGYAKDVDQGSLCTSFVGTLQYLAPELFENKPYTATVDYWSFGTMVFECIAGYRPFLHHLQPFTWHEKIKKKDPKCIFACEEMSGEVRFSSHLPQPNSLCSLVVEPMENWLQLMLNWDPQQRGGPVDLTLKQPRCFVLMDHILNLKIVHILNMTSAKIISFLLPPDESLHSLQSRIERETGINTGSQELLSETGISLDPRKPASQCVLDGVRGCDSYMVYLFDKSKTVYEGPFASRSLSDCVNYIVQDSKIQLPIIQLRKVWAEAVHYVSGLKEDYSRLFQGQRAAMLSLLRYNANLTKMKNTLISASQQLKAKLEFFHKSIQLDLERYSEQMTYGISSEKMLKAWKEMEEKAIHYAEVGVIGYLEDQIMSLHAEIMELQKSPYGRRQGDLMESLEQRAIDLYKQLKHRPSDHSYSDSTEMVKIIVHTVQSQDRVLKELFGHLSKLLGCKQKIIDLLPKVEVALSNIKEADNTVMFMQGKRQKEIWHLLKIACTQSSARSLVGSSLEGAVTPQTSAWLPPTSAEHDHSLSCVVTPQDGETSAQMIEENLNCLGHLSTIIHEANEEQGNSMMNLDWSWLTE
Outline: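 Recombinant human IKKα, peptide substrate 100 µM, enzyme 8 ng/µL, ATP 1 µM in Tris-HCl pH 7.5 buffer with MgCl2, MnCl2, DTT, Na3VO4, BSA; 25°C, 60 min; ADP-Glo luminescence. Ten concentrations 0.005–100 µM; IC50 by nonlinear regression; means ± SD of three independent experiments.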

[15] = target: Serine/threonine-protein kinase pim-1 (Homo sapiens, UniProt P11309); assay: Inhibition of PIM1 (unknown origin)
[16] = target: Cyclin-dependent kinase 1/cyclin B1 (Homo sapiens, UniProt P06493); assay: Inhibition of CDK1/Cyclin B1 (unknown origin); format: protein-complex assay
[17] = target: 5'-AMP-activated protein kinase catalytic subunit alpha-1 (Homo sapiens, UniProt Q13131); assay: Inhibition of AMPK alpha1 (unknown origin) (1 to 550 residues)
[18] = target: Tyrosine-protein kinase receptor UFO (Homo sapiens, UniProt P30530); assay: Inhibition of AXL (unknown origin)

Sequence of Mitogen-activated protein kinase 1 (P28482 whole entry): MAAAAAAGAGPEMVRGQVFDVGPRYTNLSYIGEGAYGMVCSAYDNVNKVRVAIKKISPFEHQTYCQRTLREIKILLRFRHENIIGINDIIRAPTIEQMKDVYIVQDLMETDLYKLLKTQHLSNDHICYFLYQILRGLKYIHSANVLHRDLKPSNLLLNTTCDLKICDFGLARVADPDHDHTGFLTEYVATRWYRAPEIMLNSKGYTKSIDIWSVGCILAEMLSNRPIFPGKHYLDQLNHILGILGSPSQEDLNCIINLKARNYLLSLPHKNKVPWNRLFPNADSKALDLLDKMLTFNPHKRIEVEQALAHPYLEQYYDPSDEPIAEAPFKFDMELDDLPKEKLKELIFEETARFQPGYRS
Sequence of Hepatocyte growth factor receptor (P08581 whole entry): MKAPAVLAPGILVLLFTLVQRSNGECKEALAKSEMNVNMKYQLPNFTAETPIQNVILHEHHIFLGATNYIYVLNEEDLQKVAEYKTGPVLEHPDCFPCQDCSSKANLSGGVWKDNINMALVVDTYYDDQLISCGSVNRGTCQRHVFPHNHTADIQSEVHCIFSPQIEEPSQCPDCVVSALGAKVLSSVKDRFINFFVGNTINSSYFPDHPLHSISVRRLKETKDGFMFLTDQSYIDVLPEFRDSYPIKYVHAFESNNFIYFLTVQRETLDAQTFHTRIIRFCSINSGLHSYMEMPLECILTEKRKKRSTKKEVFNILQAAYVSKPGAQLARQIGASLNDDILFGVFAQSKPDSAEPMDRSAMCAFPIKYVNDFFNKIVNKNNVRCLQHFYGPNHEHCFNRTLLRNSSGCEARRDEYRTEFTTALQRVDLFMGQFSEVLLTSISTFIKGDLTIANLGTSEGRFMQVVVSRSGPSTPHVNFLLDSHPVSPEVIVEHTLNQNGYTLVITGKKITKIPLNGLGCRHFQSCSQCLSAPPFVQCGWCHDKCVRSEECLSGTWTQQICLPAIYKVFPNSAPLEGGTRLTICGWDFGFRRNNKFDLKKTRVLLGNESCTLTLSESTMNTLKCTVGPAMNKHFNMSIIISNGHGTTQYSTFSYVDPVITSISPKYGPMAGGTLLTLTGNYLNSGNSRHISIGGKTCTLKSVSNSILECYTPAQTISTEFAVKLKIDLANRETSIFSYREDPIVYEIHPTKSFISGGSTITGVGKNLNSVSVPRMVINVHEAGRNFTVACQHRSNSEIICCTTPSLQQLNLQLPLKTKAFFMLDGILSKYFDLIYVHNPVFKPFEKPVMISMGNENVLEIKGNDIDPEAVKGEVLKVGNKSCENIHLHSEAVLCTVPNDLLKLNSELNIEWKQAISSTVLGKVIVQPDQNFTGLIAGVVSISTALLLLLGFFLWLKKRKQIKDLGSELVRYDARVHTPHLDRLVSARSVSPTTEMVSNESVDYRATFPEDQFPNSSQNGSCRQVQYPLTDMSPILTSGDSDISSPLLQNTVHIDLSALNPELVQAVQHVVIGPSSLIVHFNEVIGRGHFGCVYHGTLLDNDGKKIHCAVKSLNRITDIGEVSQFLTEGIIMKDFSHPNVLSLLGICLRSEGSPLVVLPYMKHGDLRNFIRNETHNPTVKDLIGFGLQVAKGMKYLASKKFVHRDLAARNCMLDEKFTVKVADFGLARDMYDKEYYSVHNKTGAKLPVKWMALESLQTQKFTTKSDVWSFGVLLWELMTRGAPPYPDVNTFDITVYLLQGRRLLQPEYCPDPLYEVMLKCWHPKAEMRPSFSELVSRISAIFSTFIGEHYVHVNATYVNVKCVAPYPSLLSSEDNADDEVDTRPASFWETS
Sequence of SRSF protein kinase 2 (P78362 whole entry): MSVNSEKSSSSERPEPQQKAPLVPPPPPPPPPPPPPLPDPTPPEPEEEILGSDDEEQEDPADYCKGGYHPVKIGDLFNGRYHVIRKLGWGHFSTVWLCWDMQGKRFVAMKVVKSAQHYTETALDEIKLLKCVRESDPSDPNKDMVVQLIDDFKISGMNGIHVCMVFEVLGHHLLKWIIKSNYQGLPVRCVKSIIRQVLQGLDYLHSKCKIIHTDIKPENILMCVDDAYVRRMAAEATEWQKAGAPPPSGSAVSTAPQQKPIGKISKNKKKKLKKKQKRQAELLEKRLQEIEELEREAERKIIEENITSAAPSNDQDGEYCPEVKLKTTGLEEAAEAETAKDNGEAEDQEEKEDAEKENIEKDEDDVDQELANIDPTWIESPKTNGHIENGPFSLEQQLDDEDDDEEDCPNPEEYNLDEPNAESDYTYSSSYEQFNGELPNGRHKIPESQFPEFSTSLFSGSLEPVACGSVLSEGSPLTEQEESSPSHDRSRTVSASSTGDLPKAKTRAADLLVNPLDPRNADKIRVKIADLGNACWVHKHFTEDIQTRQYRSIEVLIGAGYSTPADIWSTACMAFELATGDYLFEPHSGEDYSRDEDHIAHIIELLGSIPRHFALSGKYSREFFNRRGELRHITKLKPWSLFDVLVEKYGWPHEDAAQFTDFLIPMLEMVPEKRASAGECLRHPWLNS
Sequence of Death-associated protein kinase 1 (P53355 whole entry): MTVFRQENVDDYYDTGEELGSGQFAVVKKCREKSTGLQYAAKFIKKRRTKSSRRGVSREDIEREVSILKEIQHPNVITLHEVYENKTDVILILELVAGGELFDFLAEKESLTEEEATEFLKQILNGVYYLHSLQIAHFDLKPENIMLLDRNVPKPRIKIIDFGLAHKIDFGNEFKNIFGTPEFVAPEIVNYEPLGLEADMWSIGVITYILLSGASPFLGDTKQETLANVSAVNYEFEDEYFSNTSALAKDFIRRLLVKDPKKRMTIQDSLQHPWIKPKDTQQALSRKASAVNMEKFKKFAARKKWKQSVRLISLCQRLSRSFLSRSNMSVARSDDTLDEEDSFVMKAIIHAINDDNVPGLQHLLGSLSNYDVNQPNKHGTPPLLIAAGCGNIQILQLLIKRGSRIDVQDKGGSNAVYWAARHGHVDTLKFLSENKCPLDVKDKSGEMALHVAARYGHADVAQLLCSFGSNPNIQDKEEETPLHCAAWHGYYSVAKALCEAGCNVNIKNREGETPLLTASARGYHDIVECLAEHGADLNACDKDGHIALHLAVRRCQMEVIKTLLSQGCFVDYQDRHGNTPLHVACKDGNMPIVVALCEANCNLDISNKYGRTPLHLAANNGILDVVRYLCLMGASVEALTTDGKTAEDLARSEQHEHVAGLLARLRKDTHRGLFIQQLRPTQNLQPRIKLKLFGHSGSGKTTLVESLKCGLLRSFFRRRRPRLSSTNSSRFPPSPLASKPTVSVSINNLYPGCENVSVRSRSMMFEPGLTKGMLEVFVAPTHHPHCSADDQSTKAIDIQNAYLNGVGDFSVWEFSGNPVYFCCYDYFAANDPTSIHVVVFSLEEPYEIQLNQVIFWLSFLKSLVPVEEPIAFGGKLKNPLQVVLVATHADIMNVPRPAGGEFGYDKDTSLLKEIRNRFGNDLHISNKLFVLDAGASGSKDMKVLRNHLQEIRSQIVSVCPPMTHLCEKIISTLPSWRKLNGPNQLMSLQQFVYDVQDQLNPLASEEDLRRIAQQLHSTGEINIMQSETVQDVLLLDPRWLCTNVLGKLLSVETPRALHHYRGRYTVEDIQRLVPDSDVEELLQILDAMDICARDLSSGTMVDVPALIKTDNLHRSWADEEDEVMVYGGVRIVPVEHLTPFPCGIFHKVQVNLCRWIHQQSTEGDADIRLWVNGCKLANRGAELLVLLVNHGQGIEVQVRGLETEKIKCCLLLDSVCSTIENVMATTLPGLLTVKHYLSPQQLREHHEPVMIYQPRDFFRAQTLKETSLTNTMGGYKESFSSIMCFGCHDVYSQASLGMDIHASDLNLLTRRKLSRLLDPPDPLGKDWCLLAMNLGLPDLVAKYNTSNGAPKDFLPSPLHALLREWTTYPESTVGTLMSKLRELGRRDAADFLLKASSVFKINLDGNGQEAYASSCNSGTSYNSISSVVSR
Sequence of Cyclin-dependent kinase 1/cyclin B1 (P06493 whole entry, the tested form may be a part): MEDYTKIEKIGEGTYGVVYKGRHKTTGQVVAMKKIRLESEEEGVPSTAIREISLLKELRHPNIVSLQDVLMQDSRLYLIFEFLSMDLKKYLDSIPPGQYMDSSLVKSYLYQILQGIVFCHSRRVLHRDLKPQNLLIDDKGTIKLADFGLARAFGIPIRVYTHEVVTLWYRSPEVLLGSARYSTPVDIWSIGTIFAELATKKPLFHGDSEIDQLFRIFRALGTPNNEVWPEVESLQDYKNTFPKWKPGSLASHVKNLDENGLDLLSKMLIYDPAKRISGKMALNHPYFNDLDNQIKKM
Sequence of Cyclin-dependent kinase 1/cyclin B1 (P14635 whole entry, further chain, the tested form may be a part): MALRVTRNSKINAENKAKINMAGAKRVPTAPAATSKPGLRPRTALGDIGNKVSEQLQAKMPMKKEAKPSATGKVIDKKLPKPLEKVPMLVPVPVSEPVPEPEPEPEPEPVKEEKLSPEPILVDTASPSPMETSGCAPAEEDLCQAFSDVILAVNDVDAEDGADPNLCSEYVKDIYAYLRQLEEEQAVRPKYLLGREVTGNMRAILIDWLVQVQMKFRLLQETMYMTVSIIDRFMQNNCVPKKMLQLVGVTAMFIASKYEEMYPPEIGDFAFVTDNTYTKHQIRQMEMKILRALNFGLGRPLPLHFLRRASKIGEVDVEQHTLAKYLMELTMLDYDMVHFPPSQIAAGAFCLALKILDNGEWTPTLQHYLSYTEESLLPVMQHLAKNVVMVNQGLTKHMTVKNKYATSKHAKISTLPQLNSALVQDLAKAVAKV
Sequence of Casein kinase I isoform alpha (P48729 whole entry, canonical isoform): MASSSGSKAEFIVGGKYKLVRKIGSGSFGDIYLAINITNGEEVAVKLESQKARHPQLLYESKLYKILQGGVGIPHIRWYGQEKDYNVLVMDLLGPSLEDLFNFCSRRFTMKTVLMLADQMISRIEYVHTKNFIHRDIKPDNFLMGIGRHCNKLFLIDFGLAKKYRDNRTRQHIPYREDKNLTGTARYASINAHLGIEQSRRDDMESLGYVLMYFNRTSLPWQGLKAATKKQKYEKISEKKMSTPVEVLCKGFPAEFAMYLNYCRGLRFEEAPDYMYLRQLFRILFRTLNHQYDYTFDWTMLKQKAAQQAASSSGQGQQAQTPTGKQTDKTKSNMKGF

- pIC50 [2]: < 4.00
- pIC50 [3]: < 4.00
- pIC50 [4]: < 4.00
- pIC50 [5]: < 4.00
- pIC50 [7]: < 4.00
- pIC50 [9]: < 4.00
- pIC50 [10]: < 4.00
- pIC50 [11]: < 4.00
- pIC50 [12]: < 4.00
- pIC50 [13]: < 4.00
- pIC50 [14]: < 4.00
- pIC50 [15]: < 4.00
- pIC50 [16]: < 4.00
- pIC50 [17]: < 4.00
- pIC50 [18]: < 4.00
Compound: CC(=O)n1nc(C)c(-c2ccc(Cl)c(Cl)c2)c1N
- viability at 6 h, 25 µM [1]: ≥ 80%
- inhibition [6]: -0.77%
- pIC50 [8]: < 4.00
